ChEMBL document CHEMBL4321808, “Heteroaryl Phosphonates as Noncovalent Inhibitors of Both Serine- and Metallocarbapenemases” (J Med Chem, 2019)

What was measured:
[1] = Inhibition of N-terminal 6x-His-tagged Klebsiella pneumoniae KPC2 (25 to 293 residues) assessed as reduction in nitrocefin hydrolysis by spectrophotometry
How it was run: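 Purified recombinant KPC-2 at 1 nM in 100 mM Tris-HCl pH 7.0 with 0.01% Triton X-100, 37 °C, reaction started by enzyme. IC50 from sigmoidal fit; Ki by Cheng-Prusoff using the nitrocefin Km. Run in duplicate, or once or in triplicate for some compounds.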

[2] = Inhibition of N-terminal 6x-His/Sumo-tagged NDM-1 (29 to 270 residues) (unknown origin) expressed in Escherichia coli BL21 (DE3) assessed as reduction in nitrocefin hydrolysis by spectrophotometry; design: species or system Bacteria
How it was run: (§1)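 Metallo-enzyme assay in 50 mM HEPES pH 7.2 with 50 µM zinc sulfate, 0.01% Triton X-100 and 20 µg/mL BSA, 37 °C. NDM-1 was construct 1 with the His/SUMO tag cleaved, at 2 nM; VIM-2 had its His tag TEV-cleaved, at 0.5 nM.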

[3] = Inhibition of N-terminal 6x-His-tagged VIM-2 (unknown origin) expressed in Escherichia coli Rosetta 2 (DE3) assessed as reduction in nitrocefin hydrolysis by spectrophotometry; design: species or system Bacteria
How it was run: as §1, with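 “nM. Nitrocefin hydrolysis read at 486 nm; IC50 from sigmoidal fit, Ki by Cheng-Prusoff; mostly duplicate.” for “nM.”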

Pseudomonas aeruginosa [4] = assay: Inhibition of KPC2 in Pseudomonas aeruginosa 4135 assessed as potentiation of ceftazidime-induced antimicrobial activity by measuring ceftazidime MIC incubated for 18 to 20 hrs by CLSI based method (reference value: […] ug/ml)
Pseudomonas aeruginosa [5] = assay: Inhibition of NDM1 in Pseudomonas aeruginosa 4129 assessed as potentiation of ceftazidime-induced antimicrobial activity by measuring ceftazidime MIC incubated for 18 to 20 hrs by CLSI based method (reference value: 128 ug/ml)
How it was run: (§2)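 CLSI broth microdilution in MHBII. Standardized inoculum was a 0.5 McFarland suspension diluted to about 5×10^5 CFU per well. Ceftazidime was tested over 64–0.006 µg/mL, with avibactam fixed at 4 µg/mL as the positive control.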

Pseudomonas aeruginosa [6] = assay: Inhibition of NDM1 in efflux positive Pseudomonas aeruginosa 4177 assessed as potentiation of ceftazidime-induced antimicrobial activity by measuring ceftazidime MIC incubated for 18 to 20 hrs by CLSI based method (reference value: 128 ug/ml); how it was run: as §2
[7] = molecular target: Beta-lactamase VIM-2 (Pseudomonas aeruginosa) (UniProt Q9K2N0); assay: Inhibition of VIM-2 in efflux positive Pseudomonas aeruginosa 4402 assessed as potentiation of ceftazidime-induced antimicrobial activity by measuring ceftazidime MIC incubated for 18 to 20 hrs by CLSI based method (reference value: 32 ug/ml); how it was run: as §2
Klebsiella pneumoniae [8] = assay: Antimicrobial activity against Klebsiella pneumoniae C2 expressing KPC2 assessed as inhibition of microbial growth incubated for 18 to 20 hrs in presence of imipenem by CLSI based method; format: functional
Pseudomonas aeruginosa [9] = assay: Antimicrobial activity against Pseudomonas aeruginosa 4135 expressing KPC2 assessed as inhibition of microbial growth incubated for 18 to 20 hrs in presence of imipenem by CLSI based method; format: functional
Pseudomonas aeruginosa [10] = assay: Antimicrobial activity against Pseudomonas aeruginosa 4129 expressing NDM1 assessed as inhibition of microbial growth incubated for 18 to 20 hrs in presence of imipenem by CLSI based method; format: functional
Pseudomonas aeruginosa [11] = assay: Antimicrobial activity against efflux positive Pseudomonas aeruginosa 4177 expressing NDM1 assessed as inhibition of microbial growth incubated for 18 to 20 hrs in presence of imipenem by CLSI based method; format: functional
Pseudomonas aeruginosa [12] = assay: Antimicrobial activity against Pseudomonas aeruginosa 4882 expressing VIM2 assessed as inhibition of microbial growth incubated for 18 to 20 hrs in presence of imipenem by CLSI based method; format: functional
Pseudomonas aeruginosa [13] = assay: Antimicrobial activity against efflux positive Pseudomonas aeruginosa 4402 expressing VIM2 assessed as inhibition of microbial growth incubated for 18 to 20 hrs in presence of imipenem by CLSI based method; format: functional
[14] = Cytotoxicity in HEK293T cells assessed as cell recovery rate at 100 ug/ml incubated for 48 hrs by MTT assay relative to control; format: cell-based, HEK-293T; settings: human, read-out: Activity
How it was run: (§3)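 HEK293T cells grown in DMEM with 10% FBS and 1% penicillin/streptomycin. Compounds in DMSO were tested at 200–3.125 µg/mL, two-fold dilutions, for 48 h at 37 °C, 5% CO2. Viability by MTT, read at OD 570 nm; percent recovery calculated against solvent-only controls.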

[15] = Cytotoxicity in HEK293T cells assessed as cell recovery rate at 200 ug/ml incubated for 48 hrs by MTT assay relative to control; format: cell-based, HEK-293T; settings: human, read-out: Activity; how it was run: as §3
[16] = Half life in mouse liver microsomes; format: ADME, Microsome
[17] = Intrinsic clearance in mouse liver microsomes; format: ADME, Microsome
[18] = Kinetic solubility in pH 7.4 PBS; format: physicochemical; settings: buffer
[19] = Apparent permeability from apical to basolateral side in MDCK-MDR1 cells; format: ADME, cell-based, Canis lupus familiaris; settings: dog
[20] = Apparent permeability from basolateral to apical side in MDCK-MDR1 cells; format: ADME, cell-based, Canis lupus familiaris; settings: dog
[21] = Permeability in MDCK-MDR1 cells assessed as drug recovery; format: ADME, cell-based, Canis lupus familiaris; settings: dog
Klebsiella pneumoniae [22] = assay: Inhibition of KPC2 in Klebsiella pneumoniae C2 assessed as potentiation of imipenem-induced antimicrobial activity by measuring imipenem MIC incubated for 18 to 20 hrs by CLSI based method (reference value: 512 ug/ml)
[23] = molecular target: Beta-lactamase VIM-2 (Pseudomonas aeruginosa) (UniProt Q9K2N0); assay: Inhibition of VIM-2 in Pseudomonas aeruginosa 4882 assessed as potentiation of imipenem-induced antimicrobial activity by measuring imipenem MIC incubated for 18 to 20 hrs by CLSI based method (reference value: 32 ug/ml)

O=c1cc(CP(=O)(O)O)c2c(Br)cc(Br)cc2[nH]1
Ki [1]: 0.02 µM
Ki ([2]; read-out: Ki): 31.4 µM
Ki [3]: 0.316 µM
MIC (Pseudomonas aeruginosa [4]): 2 µg/mL
MIC (Pseudomonas aeruginosa [5]): 8 µg/mL
MIC (Pseudomonas aeruginosa [6]): 32 µg/mL
MIC [7]: 4 µg/mL
MIC (Klebsiella pneumoniae [8]): 16 to 128 µg/mL
MIC (Pseudomonas aeruginosa [9]): 128 µg/mL
MIC (Pseudomonas aeruginosa [10]): 128 µg/mL
MIC (Pseudomonas aeruginosa [11]): 128 µg/mL
MIC (Pseudomonas aeruginosa [12]): 128 µg/mL
MIC (Pseudomonas aeruginosa [13]): 128 µg/mL
viability at 48 h, 100 ug/ml [14]: 88%
viability at 48 h, 200 ug/ml [15]: 70%
t1/2 [16]: > 2 h
CLH [17]: < 11.6 µL/min/mg
Kinetic_solubility [18]: 241 µM
Papp [19]: < 0.7 ×10⁻⁶ cm/s
Papp [20]: < 0.2 ×10⁻⁶ cm/s
Drug recovery [21]: 91%
MIC (Klebsiella pneumoniae [22]): 4 to 16 µg/mL
MIC [23]: 2 µg/mL

Cc1cc(F)c2c(CP(=O)(O)O)cc(=O)oc2c1
Ki [1]: 8.5 µM
Ki ([2]; read-out: Ki): 230 µM
Ki [3]: 3.3 µM

CC(C)NCC(O)COc1cccc2ccccc12 (stereo unspecified) [PROPRANOLOL]
Drug recovery [21]: 97%

Cn1c(=O)cc(CP(=O)(O)O)c2ccccc21
Ki ([2]; read-out: Ki): 81 µM
Ki [3]: 7.5 µM

O=P(O)(O)Cc1ccnc2ccccc12
Ki [1]: 326 µM
Ki [2]: Not Active
Ki [3]: 30.3 µM

COc1cc(C)cc2oc(=O)cc(CP(=O)(O)O)c12
Ki [1]: 11.9 µM

O=P(O)(O)Cc1cccc2cccnc12
Ki [3]: 22.3 µM

Cc1cc2oc(=O)cc(CP(=O)(O)O)c2cc1C
Ki ([2]; read-out: Ki): 44.3 µM
Ki [3]: 2.1 µM
